In data set [1] the test system is Mus musculus. The data set is described as follows: In vivo neurotoxicity at 600 mg/kg, number of animals exhibiting neurotoxicity in the rotarod test / number of animals tested at 0.5 hr; 0/4. It counts as toxicity, organism-based. On the set-up: dose 600 mg/kg. On the technique in general: In the rotarod test animals must keep their balance on a rotating rod.

In data set [2] the test system is Mus musculus. The data set is described as follows: In vivo anticonvulsant activity against electric shock induced seizures(MES) in mice 4 hr after ip administration; indicates inactive at 600 mg/kg. It counts as functional, organism-based. On the set-up: dose 600 mg/kg.
The target in data set [3] is GABA-A receptor; anion channel (Rattus norvegicus) (UniProt O09028+P15431+P18506+P18508+P19969+P20236+P23574+P23576+P28471+P28473+P30191+P62813+P63079+P63138+Q91ZM7+Q9ES14). The data set is described as follows: Displacement of [3H]-GABA from Gamma-aminobutyric acid A receptor binding sites in brain homogenates (relative to 1 mM GABA) at 100 uM. It counts as tissue-based. Summed up: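 Male Sprague-Dawley rat brain, frozen, homogenized in 50 mM Tris-citrate (pH 7.1 at 4 °C). Membranes treated with 0.05% Triton X-100 for 30 min at 37 °C and resuspended at 0.5–1.0 mg/mL protein. Incubated with 8 nM [3H]GABA for 5 min at 4 °C, stopped by centrifugation, and counted by scintillation. Test concentration 100 µM. Expressed as percent of the inhibition given by 1 mM GABA. Mean of two experiments, each in triplicate.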
Background: Displacement assays read how much labelled ligand stays bound in the presence of the test substance.

Data set [4] deals with GABA B receptor (Rattus norvegicus) (UniProt Q9Z0U4+O88871). The data set is described as follows: Displacement of [3H]GABA from GABA-B binding sites in brain homogenates (relative to 100 uM baclofen) at 100 uM. It counts as tissue-based. Summed up:
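Rat brain membrane binding (male Sprague-Dawley) using 10 nM [3H]GABA, with 100 µM isoguvacine present to block GABA-A sites. Test concentration 100 µM. Percent inhibition expressed relative to 100 µM baclofen. Mean of two separate experiments, each in triplicate.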

Data set [5] concerns Mus musculus. Put plainly: In vivo anticonvulsant activity against pentylenetetrazole seizure threshold(SMC) in mice 0.5 hr after sc administration; indicates inactive at 600 mg/kg. It counts as functional, organism-based. Also on record: dose 600 mg/kg.
Data set [6] has as its system Mus musculus. The data set is described as follows: In vivo anticonvulsant activity against pentylene tetrazole seizure threshold(SMC) in mice 4 hr after sc administration; indicates inactive at 600 mg/kg. It counts as functional, organism-based. Also on record: dose 600 mg/kg.
For data set [7], the system named is Mus musculus. The data set is described as follows: In vivo anticonvulsant activity against electric shock induced seizures(MES) in mice 0.5 hr after ip administration; indicates inactive at 600 mg/kg. It is filed as functional, organism-based. Also on record: dose 600 mg/kg.
Data set [8] relates to Mus musculus. The data set is described as follows: In vivo neurotoxicity at 600 mg/kg, number of animals exhibiting neurotoxicity in the rotarod test / number of animals tested at 4 hr; 0/2. On the set-up: dose 600 mg/kg. It counts as toxicity, organism-based.

Active and inactive are the calls of the source.

Take `NCCOP(=O)(O)c1ccccc1`: the Toxicity with Mus musculus [1] and with Mus musculus [8] was 0 each time. The Anticonvulsant activity entry with Mus musculus [2], in the data set on Mus musculus [5], with Mus musculus [6] and in the data set on Mus musculus [7] was “inactive” each time. The inhibition in data set [3] was 15%; in data set [4], 16%.

Usually inhibition stands for the relative decrease from the control value, in per cent.

The values are drawn from ChEMBL document CHEMBL1122654, “Phosphorus analogues of gamma-aminobutyric acid, a new class of anticonvulsants” (J Med Chem, 1984).
